ChEMBL document CHEMBL1149811, “Synthesis of novel 4,6-disubstituted quinazoline derivatives, their anti-inflammatory and anti-cancer activity (cytotoxic) against U937 leukemia cell lines” (Eur J Med Chem, 2008)
Values after ≈ are worked out from the molar mass of the structure shown.

Experiments:
[1] = test system: Rattus norvegicus; experiment: Antiinflammatory activity in Wistar rat assessed as inhibition of carrageenan-induced paw edema at 10 mg/kg, po; assay type: functional
Procedure, shortened: (§1)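 Male Wistar rats, fasted overnight, three per group. Given orally as 1% gum acacia suspension (test 100 mg/kg, indomethacin 10 mg/kg; controls vehicle). One hour later, 0.1 ml of 1% carrageenan injected sub-plantar into left hind paw. Paw volume measured by digital plethysmometer before carrageenan and at 3 h. Percent inhibition per rat versus mean control paw volume, reported as mean ± SE.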

[2] = test system: Rattus norvegicus; experiment: Antiinflammatory activity in Wistar rat assessed as inhibition of carrageenan-induced paw edema at 100 mg/kg, po; assay type: functional; procedure, shortened: as §1
[3] = test system: U-937; experiment: Cytotoxicity against human U937 cells after 2 days by MTT assay; assay type: functional, cell-based; details: U-937, 48 h
Procedure, shortened: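 U937 human histocytic lymphoma cells grown in RPMI-1640 with 10% FBS at 37 °C under CO2. Seeded at 2 × 10^4 cells/well and compounds added after 24 h. Viability read after two days by MTT (4 h at 37 °C, formazan dissolved in DMSO, absorbance 570 nm). Percent inhibition versus untreated control; IC50 (50% cell-number decrease) by linear regression; mean ± SE of four observations.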

| Structure (SMILES) | inhibition in vivo at 10 mg/kg [1] [%] | inhibition in vivo at 100 mg/kg [2] [%] | IC50 [3] [µg/mL] |
| --- | --- | --- | --- |
| COc1ccc2c(c1)c(CC(=O)O)c(C)n2C(=O)c1ccc(Cl)cc1 [INDOMETHACIN] | 48 | – | – |
| O=C(O)[C@H](Cc1c[nH]c2ccccc12)Nc1nc(-c2ccccc2)nc2ccc(I)cc12 | – | 0 | 46.1 (≈ 86.3 µM) |
| O=C(O)CNc1nc(-c2ccccc2)nc2ccc(Br)cc12 | – | 0 | – |
| COc1cc([C@@H]2c3cc4c(cc3[C@@H](O[C@@H]3O[C@@H]5CO[C@@H](C)O[C@H]5[C@H](O)[C@H]3O)[C@H]3COC(=O)[C@H]23)OCO4)cc(OC)c1O [ETOPOSIDE] | – | – | 10.6 (≈ 17.9 µM) |
| C[C@H](Nc1nc(-c2ccccc2)nc2ccc(Br)cc12)C(=O)O | – | 0 | 104 (≈ 280 µM) |
| O=C(O)[C@H](Cc1c[nH]c2ccccc12)Nc1nc(-c2ccccc2)nc2ccc(Br)cc12 | – | 0 | 37.9 (≈ 77.8 µM) |
| CC[C@H](C)[C@H](Nc1nc(-c2ccccc2)nc2ccc(Br)cc12)C(=O)O | – | 0 | 32 (≈ 77.3 µM) |
| O=C(O)[C@H](Cc1c[nH]c2ccccc12)Nc1nc(-c2ccccc2)nc2ccccc12 | – | 1.8 | 74.8 (≈ 183 µM) |
| CC[C@H](C)[C@H](Nc1nc(-c2ccccc2)nc2ccc(I)cc12)C(=O)O | – | 0 | 52.4 (≈ 114 µM) |
| O=C(O)CNc1nc(-c2ccccc2)nc2ccccc12 | – | 0 | – |
| O=C(O)[C@H](Cc1ccccc1)Nc1nc(-c2ccccc2)nc2ccccc12 | – | 0 | – |
| O=C(O)CNc1nc(-c2ccccc2)nc2ccc(I)cc12 | – | 0 | – |
| CC[C@H](C)[C@H](Nc1nc(-c2ccccc2)nc2ccccc12)C(=O)O | – | 4.1 | 121 (≈ 360 µM) |
| O=C(O)[C@H](Cc1ccccc1)Nc1nc(-c2ccccc2)nc2ccc(Br)cc12 | – | 0 | 50.4 (≈ 112 µM) |
| O=C(O)[C@H](Cc1ccccc1)Nc1nc(-c2ccccc2)nc2ccc(I)cc12 | – | 3.7 | 16.1 (≈ 32.5 µM) |
| C[C@H](Nc1nc(-c2ccccc2)nc2ccc(I)cc12)C(=O)O | – | 6.5 | – |
| C[C@H](Nc1nc(-c2ccccc2)nc2ccccc12)C(=O)O | – | 9.3 | – |
